The target in series [1] is Neuronal acetylcholine receptor; alpha2/beta4 (Rattus norvegicus, UniProt P12389+P12392). Nature of the series: Displacement of [3H] epibatidine from rat alpha2beta4 nAChR by beta scintillation counting. The series is classed as protein-complex assay. (In general: Loss of bound radioactivity is the signal in a displacement assay; it reports binding, not function.)
For series [2], the target named is T1, Neuronal acetylcholine receptor; alpha4/beta2 (Rattus norvegicus, UniProt P09483+P12390). The series is described as follows: Displacement of [3H] epibatidine from rat alpha4beta2 nAChR by beta scintillation counting. Type of series: protein-complex assay.
The target in series [3] is T1, Neuronal acetylcholine receptor; alpha4/beta2. The series is described as follows: Displacement of [3H] epibatidine from rat alpha4beta2* nAChR in rat forebrain by beta scintillation counting.
For series [4], the target named is Acetylcholine receptor; alpha1/beta1/delta/gamma (Homo sapiens) (UniProt P02708+P07510+P11230+Q07001). Nature of the series: Antagonist activity at human alpha1beta1gammadelta nAChR expressed in TE671/RD cells at 10 uM by 86Rb+ flux assay. The series is classed as functional, cell-based. The method, boiled down: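 Human clonal TE671/RD cells endogenously express muscle-type α1*-nAChRs (α1, β1, γ, δ). Cells were kept at low passage (1−26 from frozen stocks). Function was read as 86Rb+ efflux, with agonist and antagonist modes tested up to 10 μM.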

Series [5] has as its target T2, 5-hydroxytryptamine receptor 2C (Homo sapiens) (UniProt P28335).
T2 sequence (whole entry): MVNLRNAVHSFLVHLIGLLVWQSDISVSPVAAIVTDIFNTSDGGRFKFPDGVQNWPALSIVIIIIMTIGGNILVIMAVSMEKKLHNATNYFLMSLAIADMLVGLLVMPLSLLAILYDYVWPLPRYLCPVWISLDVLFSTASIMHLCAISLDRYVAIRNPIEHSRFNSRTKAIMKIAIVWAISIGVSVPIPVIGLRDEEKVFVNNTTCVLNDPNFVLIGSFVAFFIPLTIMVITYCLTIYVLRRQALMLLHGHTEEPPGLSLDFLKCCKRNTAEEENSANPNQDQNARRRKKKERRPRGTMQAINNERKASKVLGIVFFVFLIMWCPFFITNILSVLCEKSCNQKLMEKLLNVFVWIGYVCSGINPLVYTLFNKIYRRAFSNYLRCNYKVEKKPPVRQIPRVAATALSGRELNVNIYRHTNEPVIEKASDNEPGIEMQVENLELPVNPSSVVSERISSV
The series is described as follows: Displacement of [3H]Mesulergine from 5-HT2C at 10 uM.

The target in series [6] is D(1A) dopamine receptor (Homo sapiens) (UniProt P21728). Nature of the series: Displacement of [3H][…] from D1 at 10 uM.
The target in series [7] is T3, Alpha-2A adrenergic receptor (Homo sapiens) (UniProt P08913).
T3 sequence (whole entry): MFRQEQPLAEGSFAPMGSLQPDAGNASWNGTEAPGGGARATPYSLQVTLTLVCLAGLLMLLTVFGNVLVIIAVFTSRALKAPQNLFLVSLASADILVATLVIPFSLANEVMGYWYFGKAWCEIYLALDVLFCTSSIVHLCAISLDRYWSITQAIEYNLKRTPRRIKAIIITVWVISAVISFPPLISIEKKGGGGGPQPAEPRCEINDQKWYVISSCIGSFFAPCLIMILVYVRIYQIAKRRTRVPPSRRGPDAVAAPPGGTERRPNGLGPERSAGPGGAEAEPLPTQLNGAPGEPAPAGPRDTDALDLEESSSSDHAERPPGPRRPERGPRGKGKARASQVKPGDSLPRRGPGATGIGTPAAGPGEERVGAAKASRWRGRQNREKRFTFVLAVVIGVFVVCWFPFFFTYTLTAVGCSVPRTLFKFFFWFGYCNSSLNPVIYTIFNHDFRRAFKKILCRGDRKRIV
The series is described as follows: Displacement of [3H]Clonidine from alpha2A adrenergic receptor at 10 uM.

The target of series [8] is T4, Alpha-2C adrenergic receptor (Homo sapiens) (UniProt P18825).
T4 sequence (whole entry): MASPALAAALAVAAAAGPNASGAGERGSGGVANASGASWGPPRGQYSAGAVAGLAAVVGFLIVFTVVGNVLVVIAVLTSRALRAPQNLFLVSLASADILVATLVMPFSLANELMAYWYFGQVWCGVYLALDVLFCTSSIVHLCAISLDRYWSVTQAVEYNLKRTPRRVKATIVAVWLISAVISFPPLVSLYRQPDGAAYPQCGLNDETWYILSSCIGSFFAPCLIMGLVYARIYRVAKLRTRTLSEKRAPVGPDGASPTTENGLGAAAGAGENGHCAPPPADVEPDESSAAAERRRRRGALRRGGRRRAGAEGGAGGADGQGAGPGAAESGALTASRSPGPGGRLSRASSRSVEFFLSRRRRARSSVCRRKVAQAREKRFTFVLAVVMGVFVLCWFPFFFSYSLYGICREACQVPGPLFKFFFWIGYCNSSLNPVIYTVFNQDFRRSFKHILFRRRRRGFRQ
The series is described as follows: Displacement of [3H]Clonidine from alpha2C adrenergic receptor at 10 uM.

The target of series [9] is T5, Muscarinic acetylcholine receptor M2 (Homo sapiens) (UniProt P08172).
T5 sequence (whole entry): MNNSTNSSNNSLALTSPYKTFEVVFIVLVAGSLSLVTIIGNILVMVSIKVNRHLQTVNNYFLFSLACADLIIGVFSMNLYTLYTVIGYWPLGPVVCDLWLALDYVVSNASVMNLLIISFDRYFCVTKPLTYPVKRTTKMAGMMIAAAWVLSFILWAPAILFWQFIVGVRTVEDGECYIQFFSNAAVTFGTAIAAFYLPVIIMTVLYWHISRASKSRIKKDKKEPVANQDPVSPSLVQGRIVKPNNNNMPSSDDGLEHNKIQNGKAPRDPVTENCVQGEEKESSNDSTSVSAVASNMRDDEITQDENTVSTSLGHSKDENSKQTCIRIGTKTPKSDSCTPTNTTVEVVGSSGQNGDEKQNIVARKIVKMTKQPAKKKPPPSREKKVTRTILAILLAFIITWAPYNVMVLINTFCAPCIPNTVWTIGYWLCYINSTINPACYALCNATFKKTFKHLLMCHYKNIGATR
The series is described as follows: Displacement of [3H]QNB from M2 receptor at 10 uM.

For series [10], the target named is Muscarinic acetylcholine receptor M3 (Homo sapiens) (UniProt P20309). The series is described as follows: Displacement of [3H]QNB from M3 receptor at 10 uM.
In another series the target is hERG (KCNH2) (Homo sapiens, UniProt Q12809). The series is described as follows: Inhibition of human ERG expressed in CHO cells at 10 uM by patch clamp electrophysiology assay. The series is classed as cell-based. The settings on record: CHO cells expressing human ERG. The method, boiled down:
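Automated patch-clamp electrophysiology on hERG K+ channels in CHO cell lines; inhibition measured at three concentrations: 0.1, 1 and 10 μM.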
For orientation: The patch-clamp technique gives a direct electrical read-out from membranes.

Calls of active or inactive are those of the source. The rule behind the calls is not given here.

By Ki is commonly meant the dissociation constant of the complex between target and ligand, obtained from inhibition or displacement. The low end stands for a stronger hold on the target, the high end for a looser hold on the target. As a reminder, the inhibition is the relative decrease from the control value, in per cent.

T1 sequence (P09483 whole entry): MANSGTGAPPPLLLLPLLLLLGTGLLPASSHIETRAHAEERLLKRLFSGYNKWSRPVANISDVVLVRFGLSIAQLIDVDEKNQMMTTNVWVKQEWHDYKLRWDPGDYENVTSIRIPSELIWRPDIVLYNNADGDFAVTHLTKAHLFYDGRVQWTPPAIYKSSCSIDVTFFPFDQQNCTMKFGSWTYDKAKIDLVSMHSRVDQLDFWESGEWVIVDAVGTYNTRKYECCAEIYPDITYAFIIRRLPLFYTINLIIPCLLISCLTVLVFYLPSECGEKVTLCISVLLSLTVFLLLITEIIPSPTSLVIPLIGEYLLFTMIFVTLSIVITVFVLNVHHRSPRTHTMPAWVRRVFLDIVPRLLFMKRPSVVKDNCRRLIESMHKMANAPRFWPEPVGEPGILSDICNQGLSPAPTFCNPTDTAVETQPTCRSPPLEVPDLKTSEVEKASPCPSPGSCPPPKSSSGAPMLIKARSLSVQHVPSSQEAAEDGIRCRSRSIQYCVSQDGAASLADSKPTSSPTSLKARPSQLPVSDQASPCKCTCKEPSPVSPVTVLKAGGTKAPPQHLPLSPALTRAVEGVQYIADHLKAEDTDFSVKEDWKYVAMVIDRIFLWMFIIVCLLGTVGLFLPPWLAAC
T1 sequence (P12390 whole entry): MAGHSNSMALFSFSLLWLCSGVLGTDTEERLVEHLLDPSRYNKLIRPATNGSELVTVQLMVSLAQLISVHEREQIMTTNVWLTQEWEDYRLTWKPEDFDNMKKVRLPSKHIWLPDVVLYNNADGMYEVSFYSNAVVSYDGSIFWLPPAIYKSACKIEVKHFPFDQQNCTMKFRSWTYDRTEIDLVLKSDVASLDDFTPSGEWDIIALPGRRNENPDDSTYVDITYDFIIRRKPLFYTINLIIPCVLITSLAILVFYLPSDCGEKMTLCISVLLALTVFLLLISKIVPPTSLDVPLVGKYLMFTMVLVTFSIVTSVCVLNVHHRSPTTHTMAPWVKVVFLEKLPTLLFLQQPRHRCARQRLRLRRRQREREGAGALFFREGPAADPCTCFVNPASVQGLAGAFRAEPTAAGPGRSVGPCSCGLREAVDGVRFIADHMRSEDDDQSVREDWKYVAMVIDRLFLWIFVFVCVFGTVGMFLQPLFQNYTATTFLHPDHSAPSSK
Chain of Muscarinic acetylcholine receptor M3 (Homo sapiens) (P20309 whole entry, looked up): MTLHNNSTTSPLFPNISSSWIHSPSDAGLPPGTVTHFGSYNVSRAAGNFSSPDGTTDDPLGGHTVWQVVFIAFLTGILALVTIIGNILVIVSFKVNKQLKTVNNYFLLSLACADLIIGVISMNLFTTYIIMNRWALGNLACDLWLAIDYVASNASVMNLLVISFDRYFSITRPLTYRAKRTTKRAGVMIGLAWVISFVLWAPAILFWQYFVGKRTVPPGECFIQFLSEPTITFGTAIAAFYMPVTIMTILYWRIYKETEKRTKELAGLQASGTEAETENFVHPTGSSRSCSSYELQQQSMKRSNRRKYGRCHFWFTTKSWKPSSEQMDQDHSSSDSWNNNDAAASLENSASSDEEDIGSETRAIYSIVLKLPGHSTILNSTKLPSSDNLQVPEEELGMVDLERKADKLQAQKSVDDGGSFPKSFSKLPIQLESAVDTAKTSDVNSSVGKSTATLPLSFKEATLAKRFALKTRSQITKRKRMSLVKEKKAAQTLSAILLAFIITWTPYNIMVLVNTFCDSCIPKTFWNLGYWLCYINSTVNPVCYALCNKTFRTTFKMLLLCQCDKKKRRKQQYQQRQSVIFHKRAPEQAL
Chain of D(1A) dopamine receptor (Homo sapiens) (P21728 whole entry): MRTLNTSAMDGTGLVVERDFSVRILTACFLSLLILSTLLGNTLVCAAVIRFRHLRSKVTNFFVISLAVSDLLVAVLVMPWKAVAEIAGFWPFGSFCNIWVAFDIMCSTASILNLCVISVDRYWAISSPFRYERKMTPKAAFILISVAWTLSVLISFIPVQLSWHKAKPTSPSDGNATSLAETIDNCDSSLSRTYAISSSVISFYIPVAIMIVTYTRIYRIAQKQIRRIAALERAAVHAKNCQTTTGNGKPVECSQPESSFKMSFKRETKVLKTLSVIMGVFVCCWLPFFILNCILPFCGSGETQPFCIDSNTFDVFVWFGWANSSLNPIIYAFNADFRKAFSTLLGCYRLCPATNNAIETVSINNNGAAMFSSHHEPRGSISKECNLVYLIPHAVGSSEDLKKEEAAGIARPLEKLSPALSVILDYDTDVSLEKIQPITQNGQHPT
Chain of hERG (KCNH2) (Q12809 whole entry): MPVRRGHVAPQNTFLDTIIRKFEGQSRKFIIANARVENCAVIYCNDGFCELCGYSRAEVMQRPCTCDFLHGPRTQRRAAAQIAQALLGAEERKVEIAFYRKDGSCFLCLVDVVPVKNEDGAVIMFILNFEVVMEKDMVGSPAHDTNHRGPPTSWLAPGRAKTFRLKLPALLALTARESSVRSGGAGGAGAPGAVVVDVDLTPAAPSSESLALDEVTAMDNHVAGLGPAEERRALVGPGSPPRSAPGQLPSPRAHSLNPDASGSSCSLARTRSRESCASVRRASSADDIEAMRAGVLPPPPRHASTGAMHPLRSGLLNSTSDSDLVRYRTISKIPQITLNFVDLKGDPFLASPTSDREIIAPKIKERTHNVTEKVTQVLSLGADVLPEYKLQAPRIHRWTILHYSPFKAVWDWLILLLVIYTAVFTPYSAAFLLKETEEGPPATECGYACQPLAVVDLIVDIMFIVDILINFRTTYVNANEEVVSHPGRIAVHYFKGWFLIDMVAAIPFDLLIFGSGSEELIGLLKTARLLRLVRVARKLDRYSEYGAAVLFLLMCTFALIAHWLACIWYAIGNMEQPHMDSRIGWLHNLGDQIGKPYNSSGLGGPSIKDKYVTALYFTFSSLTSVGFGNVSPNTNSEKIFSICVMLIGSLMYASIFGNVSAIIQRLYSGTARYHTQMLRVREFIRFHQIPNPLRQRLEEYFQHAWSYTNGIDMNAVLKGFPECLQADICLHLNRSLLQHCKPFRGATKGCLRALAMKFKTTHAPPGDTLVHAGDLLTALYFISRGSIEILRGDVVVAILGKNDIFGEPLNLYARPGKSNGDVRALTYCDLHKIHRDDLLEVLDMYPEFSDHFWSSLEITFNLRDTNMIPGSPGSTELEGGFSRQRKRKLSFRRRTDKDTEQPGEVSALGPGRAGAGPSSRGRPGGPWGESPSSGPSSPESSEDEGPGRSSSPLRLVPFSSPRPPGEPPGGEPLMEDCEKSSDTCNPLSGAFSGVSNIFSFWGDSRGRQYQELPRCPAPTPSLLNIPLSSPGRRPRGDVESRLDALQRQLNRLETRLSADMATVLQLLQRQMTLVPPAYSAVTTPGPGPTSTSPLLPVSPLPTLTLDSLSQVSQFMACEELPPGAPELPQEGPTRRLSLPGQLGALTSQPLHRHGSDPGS
Chain of Neuronal acetylcholine receptor; alpha2/beta4 (P12389 whole entry): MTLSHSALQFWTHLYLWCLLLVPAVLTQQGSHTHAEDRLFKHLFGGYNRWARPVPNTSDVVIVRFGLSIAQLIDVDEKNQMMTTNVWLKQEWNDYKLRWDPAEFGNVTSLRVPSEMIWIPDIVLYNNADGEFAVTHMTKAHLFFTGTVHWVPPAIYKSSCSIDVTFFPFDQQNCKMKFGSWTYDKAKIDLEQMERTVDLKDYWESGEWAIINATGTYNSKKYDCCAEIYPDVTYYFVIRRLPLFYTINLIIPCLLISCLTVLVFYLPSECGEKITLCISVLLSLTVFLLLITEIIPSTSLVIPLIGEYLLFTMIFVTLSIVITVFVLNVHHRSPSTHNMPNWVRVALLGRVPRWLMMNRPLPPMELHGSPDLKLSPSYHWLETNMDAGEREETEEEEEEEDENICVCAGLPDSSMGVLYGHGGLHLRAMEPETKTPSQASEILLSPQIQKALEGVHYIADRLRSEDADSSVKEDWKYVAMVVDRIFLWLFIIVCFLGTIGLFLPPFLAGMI
Chain of Neuronal acetylcholine receptor; alpha2/beta4 (P12392 whole entry): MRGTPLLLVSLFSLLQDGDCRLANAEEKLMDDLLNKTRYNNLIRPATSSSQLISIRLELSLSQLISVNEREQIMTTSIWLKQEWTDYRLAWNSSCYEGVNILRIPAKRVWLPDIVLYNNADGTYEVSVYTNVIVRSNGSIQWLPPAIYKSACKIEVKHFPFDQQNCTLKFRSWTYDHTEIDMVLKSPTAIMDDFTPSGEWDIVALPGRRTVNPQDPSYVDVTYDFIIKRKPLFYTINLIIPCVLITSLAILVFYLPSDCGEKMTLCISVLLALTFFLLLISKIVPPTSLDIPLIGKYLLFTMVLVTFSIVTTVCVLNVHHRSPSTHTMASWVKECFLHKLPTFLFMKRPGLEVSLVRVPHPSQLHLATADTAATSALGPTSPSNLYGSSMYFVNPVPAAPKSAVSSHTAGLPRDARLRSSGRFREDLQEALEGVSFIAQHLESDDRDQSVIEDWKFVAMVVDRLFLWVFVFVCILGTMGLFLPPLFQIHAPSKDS

`COCC[C@H]1C[C@@H]1c1cncc(OC[C@@H]2CCN2)c1`: the Ki in series [1] was determined as 236 nM; in series [2] it was 0.1 nM; in series [3], 0.3 nM. The outcome in series [4] was inactive. Further, the inhibition in series [5] was 33.8%; in series [6] it was 90.3%; in [7], 9.7%; in [8] it was 30.6%; in [9] it was 0.5%; in series [10], 9.6%. For the same compound, on hERG (KCNH2), the inhibition at 10 µM came out at 13.7%.
`CNC(=O)OCC[C@H]1C[C@@H]1c1cncc(OC[C@@H]2CCN2)c1`: the Ki in series [1] turned out to be 1890 nM; in [2], 0.6 nM; in [3], 1.7 nM. Moreover, the result in series [4] was inactive. The inhibition in [5] was 6.3%; in series [6] it was 2.1%; in series [7], 15.5%; in series [8], 42%; in series [9], -0.6%; in series [10], 30.2%. In addition, the inhibition at 10 µM at hERG (KCNH2) amounted to 16.6%.
On to `OCC[C@H]1C[C@@H]1c1cncc(OC[C@@H]2CCN2)c1`, for which the Ki in [1] amounted to 249 nM; in [2], 0.1 nM; in series [3], 0.5 nM. Further, the result in series [4] was inactive. For the same compound, the inhibition in [5] was 2.4%; in series [6], 51.2%; in series [7], -5.3%; in series [8], 17.6%; in series [9], -8.4%; in series [10] it was 0%. At hERG (KCNH2), the inhibition at 10 µM turned out to be 19.1%.

For the origin of these results see ChEMBL document CHEMBL2021777 (J Med Chem, 2012).
